How the values were obtained:
Mus musculus [1] = species on record: Mus musculus; experiment: Effect of compound on mice bearing the L1210 Leukemia expressed as T/C percent treated/control)-dose 30x2 mg/ kg; assay type: functional
Mus musculus [2] = species on record: Mus musculus; experiment: Effect of compound on mice bearing the L1210 Leukemia expressed as T/C percent treated/control)-dose 40 mg/ kg; assay type: functional; conditions: at 40 mg/kg
Mus musculus [3] = species on record: Mus musculus; experiment: Average change in body weight from onset to termination of therapy in mice bearing the L1210 Leukemia(dose 15x2 mg/ kg ); assay type: functional
Outline: (§1)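 Female CD2F1 mice carried implanted L1210 leukemia. Drug was given ip in suspension twice daily for 6 consecutive days, beginning 24 h after implantation, with 5–10 mice per group. The value is the average percent body-weight change from onset to termination of therapy.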

Mus musculus [4] = species on record: Mus musculus; experiment: Average survival days at the dose 20x2 mg/ kg in mice bearing the L1210 Leukemia; assay type: functional
Outline: (§2)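 CD2F1 female mice with implanted L1210 leukemia; each compound given ip as a suspension, twice daily for 6 consecutive days, starting 24 h after tumor implantation; 5-10 mice per group. Read-out is mean survival time, counting only mice dying before day 60. Body weight change is recorded from onset to end of therapy.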

Mus musculus [5] = species on record: Mus musculus; experiment: Effect of compound on mice bearing the L1210 Leukemia expressed as T/C percent treated/control)-dose 15x2 mg/ kg; assay type: functional
Mus musculus [6] = species on record: Mus musculus; experiment: Average survival days at the dose 40 mg/ kg in mice bearing the L1210 Leukemia; assay type: functional
Mus musculus [7] = species on record: Mus musculus; experiment: Average change in body weight from onset to termination of therapy in mice bearing the L1210 Leukemia(dose 30x2 mg/ kg ); assay type: functional; outline: as §1
Mus musculus [8] = species on record: Mus musculus; experiment: Average survival days at the dose 30x2 mg/ kg in mice bearing the L1210 Leukemia; assay type: functional; outline: as §2
Mus musculus [9] = species on record: Mus musculus; experiment: Average survival days at the dose 10x2 mg/ kg in mice bearing the L1210 Leukemia; assay type: functional; outline: as §2
Mus musculus [10] = species on record: Mus musculus; experiment: Average change in body weight from onset to termination of therapy in mice bearing the L1210 Leukemia(dose 20x2 mg/ kg ); assay type: functional; outline: as §1
Mus musculus [11] = species on record: Mus musculus; experiment: Average change in body weight from onset to termination of therapy in mice bearing the L1210 Leukemia(dose 10x2 mg/ kg ); assay type: functional; outline: as §1
Mus musculus [12] = species on record: Mus musculus; experiment: Average survival days at the dose 15x2 mg/ kg in mice bearing the L1210 Leukemia; assay type: functional; outline: as §2
Mus musculus [13] = species on record: Mus musculus; experiment: Effect of compound on mice bearing the L1210 Leukemia expressed as T/C percent treated/control)-dose 10x2 mg/ kg; assay type: functional
Mus musculus [14] = species on record: Mus musculus; experiment: Average change in body weight from onset to termination of therapy in mice bearing the L1210 Leukemia(dose 40 mg/ kg ); assay type: functional; conditions: at 40 mg/kg
Outline: (§3)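 L1210 leukemia in CD2F1 mice. Drug was given ip as a suspension once daily for 6 consecutive days, starting 24 h after tumor implantation, with 5–10 mice per group. The value is the average body-weight change from onset to termination of therapy, in percent.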

Mus musculus [15] = species on record: Mus musculus; experiment: Effect of compound on mice bearing the L1210 Leukemia expressed as T/C percent treated/control)-dose 20x2 mg/ kg; assay type: functional
Mus musculus [16] = species on record: Mus musculus; experiment: Average change in body weight from onset to termination of therapy in mice bearing the L1210 Leukemia(dose 20 mg/ kg ); assay type: functional; conditions: at 20 mg/kg; outline: as §3
Mus musculus [17] = species on record: Mus musculus; experiment: Effect of compound on mice bearing the L1210 Leukemia expressed as T/C percent treated/control)-dose 20 mg/ kg; assay type: functional; conditions: at 20 mg/kg
Mus musculus [18] = experiment: Effect of compound on mice bearing the L1210 Leukemia expressed as T/C percent treated/control)-dose 10 mg/kg; assay type: functional
Mus musculus [19] = species on record: Mus musculus; experiment: Effect of compound on mice bearing the L1210 Leukemia expressed as T/C percent treated/control)-dose 40x2 mg/ kg; assay type: functional
Mus musculus [20] = species on record: Mus musculus; experiment: Effect of compound on mice bearing the L1210 Leukemia expressed as T/C percent treated/control)-dose 60 mg/ kg; assay type: functional; conditions: at 60 mg/kg
Mus musculus [21] = species on record: Mus musculus; experiment: Average change in body weight from onset to termination of therapy in mice bearing the L1210 Leukemia(dose 40x2 mg/ kg ); assay type: functional; outline: as §1
Mus musculus [22] = species on record: Mus musculus; experiment: Average survival days at the dose 40x2 mg/ kg in mice bearing the L1210 Leukemia; assay type: functional; outline: as §2
Mus musculus [23] = species on record: Mus musculus; experiment: Average survival days at the dose 60 mg/ kg in mice bearing the L1210 Leukemia
Mus musculus [24] = species on record: Mus musculus; experiment: Average change in body weight from onset to termination of therapy in mice bearing the L1210 Leukemia(dose 60 mg/ kg ); assay type: functional; conditions: at 60 mg/kg; outline: as §3
Mus musculus [25] = species on record: Mus musculus; experiment: Average survival days at the dose 20 mg/ kg in mice bearing the L1210 Leukemia
Mus musculus [26] = species on record: Mus musculus; experiment: Average change in body weight from onset to termination of therapy in mice bearing the L1210 Leukemia(dose 10 mg/ kg ); assay type: functional; conditions: at 10 mg/kg; outline: as §3

## NC(=S)N/N=C/c1ncccc1N [TRIAPINE]
Mus musculus [1]
  T/C: 96%
Mus musculus [2]
  T/C: 187%
Mus musculus [3]
  Average change in body weight: -3.3%
Mus musculus [4]
  Average survival: 14.6 days
Mus musculus [5]
  T/C: 262%
Mus musculus [6]
  Average survival: 14.6 days
Mus musculus [7]
  Average change in body weight: -12.8%
Mus musculus [8]
  Average survival: 7.3 days
Mus musculus [9]
  Average survival: 18.7 days
Mus musculus [10]
  Average change in body weight: -12.4%
Mus musculus [11]
  Average change in body weight: -6.4%
Mus musculus [12]
  Average survival: 19.8 days
Mus musculus [13]
  T/C: 246%
Mus musculus [14]
  Average change in body weight: -5.9%
Mus musculus [15]
  T/C: 192%

## Cc1cc(/C=N/N=C(/N)S)ncc1N
Mus musculus [1]
  T/C: 190%
Mus musculus [3]
  Average change in body weight: -7.1%
Mus musculus [4]
  Average survival: 17.9 days
Mus musculus [5]
  T/C: 276%
Mus musculus [6]
  Average survival: 10.8 days
Mus musculus [7]
  Average change in body weight: -12.4%
Mus musculus [8]
  Average survival: 14.4 days
Mus musculus [9]
  Average survival: 18.6 days
Mus musculus [10]
  Average change in body weight: -12.1%
Mus musculus [11]
  Average change in body weight: 1.4%
Mus musculus [12]
  Average survival: 21 days
Mus musculus [13]
  T/C: 245%
Mus musculus [15]
  T/C: 236%
Mus musculus [16]
  Average change in body weight: -7%
Mus musculus [17]
  T/C: 138%

## N/C(S)=N/N=C/c1ccc(O)cn1
Mus musculus [18]
  T/C: 133%
Mus musculus [6]
  Average survival: 10.4 days
Mus musculus [14]
  Average change in body weight: 2%

## Cc1ccnc(/C=N/N=C(/N)S)c1N
Mus musculus [1]
  T/C: 232%
Mus musculus [19]
  T/C: 255%
Mus musculus [20]
  T/C: 190%
Mus musculus [4]
  Average survival: 16.9 days
Mus musculus [21]
  Average change in body weight: -8.1%
Mus musculus [22]
  Average survival: 19.4 days
Mus musculus [7]
  Average change in body weight: -2.4%
Mus musculus [8]
  Average survival: 17.6 days
Mus musculus [9]
  Average survival: 14.8 days
Mus musculus [10]
  Average change in body weight: -3.8%
Mus musculus [11]
  Average change in body weight: 1.4%
Mus musculus [23]
  Average survival: 14.9 days
Mus musculus [13]
  T/C: 195%
Mus musculus [15]
  T/C: 222%
Mus musculus [24]
  Average change in body weight: 2%

## N/C(S)=N/N=C/c1ccc(N)cn1
Mus musculus [1]
  T/C: 91%
Mus musculus [3]
  Average change in body weight: -7.7%
Mus musculus [4]
  Average survival: 14 days
Mus musculus [5]
  T/C: 221%
Mus musculus [25]
  Average survival: 11 days
Mus musculus [7]
  Average change in body weight: -16%
Mus musculus [8]
  Average survival: 6.9 days
Mus musculus [9]
  Average survival: 17.6 days
Mus musculus [10]
  Average change in body weight: -12.3%
Mus musculus [11]
  Average change in body weight: -3.8%
Mus musculus [12]
  Average survival: 16.8 days
Mus musculus [13]
  T/C: 232%
Mus musculus [15]
  T/C: 185%
Mus musculus [16]
  Average change in body weight: -2.8%
Mus musculus [17]
  T/C: 140%

## Cc1cc(/C=N/N=C(/N)S)ncc1NO
Mus musculus [18]
  T/C: 136%
Mus musculus [26]
  Average change in body weight: -2.7%
Mus musculus [6]
  Average survival: 10.6 days

— ChEMBL document CHEMBL1125305, “Synthesis and antitumor activity of amino derivatives of pyridine-2-carboxaldehyde thiosemicarbazone” (1992)
